A selection: hits, their analogues and other compounds. The true share with any hit is near 2.9%.
CHO-K1 Ca antag = M1 antagonist counterscreen hit in parental CHO-K1 cells | ATP-induced calcium, Fluo-8 fluorescence | 360,000 tested, 0.6% active | inhibition, % at 3 µM;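 active = inhibition above a per-plate cutoff, the plate's mean sample inhibition plus 3 SD, cut at about 24% in these data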
CHO parental Ca = ATP-evoked calcium signal inhibitors, parental CHO, primary screen, counter-screen for OX1R antagonist project, cell-based, fluorescence, Fluo-8 calcium dye | inhibition, % at 5.6 µM | 330,000 tested, 0.63% active | parental CHO-K1, ATP-induced calcium, Fluo-8 fluorescence;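 active = inhibition above that plate's mean sample inhibition plus 3 SD, cut at about 26% in these data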
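material = parental CHO cells | also added = ATP as calcium-mobilizing challenge | dosing = single point at 5.6 µM | detection = intracellular calcium via Fluo-8 no-wash fluorescent dye | read-out = % inhibition | benchmarks = low control ATP plus DMSO, high control DMSO only | repeats = one well per compound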
M1 ag parental = counter-screen for M1 agonists: effect in parental CHO-K1 cells; 360,000 tested, 0.48% active; activation, % at 3 µM; Fluo-8 calcium fluorescence; scaled to maximal ATP response, vehicle zero; AID 602248, 2012; in the data active = activation above about 15%;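 note: untransfected CHO-K1 host cells lacking M1 receptor as counterscreen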
M1 PAM parental = nonselective calcium activators in parental CHO-K1 cells, primary screen, counter-screen for M1 PAM project, cell-based, Fluo-8 calcium fluorescence, full deck, 1536-well. ATP EC20; 0% at ATP EC20, 100% at ATP max. activation, % at 3 µM. 360,000 tested, 0.02% active;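 active = activation above the run cutoff, the mean activation of all test compounds plus 3 SD, cut at about 40% in these data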;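 note: peak over basal fluorescence ratio in a 140 s read after ATP addition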
OX1R antag-1 = antagonists of human orexin 1 receptor (OX1R); Orexin/Hypocretin receptor type 1 (Homo sapiens), O43613; OX1R-expressing cells, FRET antagonist read-out; inhibition, % at 6.6 µM; 330,000 tested, 1.8% active; in the data active = inhibition mostly above about 38%, no sharp cut-off; inactive = mostly below about 40%
Target sequence (O43613 whole entry, looked up): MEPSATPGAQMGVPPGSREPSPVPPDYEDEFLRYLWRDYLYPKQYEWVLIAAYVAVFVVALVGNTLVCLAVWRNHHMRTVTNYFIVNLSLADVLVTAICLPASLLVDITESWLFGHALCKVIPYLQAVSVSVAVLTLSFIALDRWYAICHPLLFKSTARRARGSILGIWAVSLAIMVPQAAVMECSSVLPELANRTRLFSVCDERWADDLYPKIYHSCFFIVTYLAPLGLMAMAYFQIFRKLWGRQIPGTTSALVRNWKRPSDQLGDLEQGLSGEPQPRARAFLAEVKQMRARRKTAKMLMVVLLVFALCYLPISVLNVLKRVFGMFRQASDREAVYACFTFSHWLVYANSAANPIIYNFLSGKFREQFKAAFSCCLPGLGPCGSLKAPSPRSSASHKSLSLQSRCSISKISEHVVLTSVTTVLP
OX1R antag-2 = OX1R (HCRTR1) antagonists, primary screen, fluorescence, CHO/OX1R cells, Fluo-8 calcium, orexin A. Fluo-8 calcium fluorescence. inhibition, % at 5 µM. 330,000 tested, 0.43% active. AID 434989, 2010;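 active = inhibition above its plate's threshold, mean inhibition of all tested compounds on the plate plus 3 SD, cut at about 37% in these data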
A number is an active result.

Results for O=c1c(C(c2ccc(O)cc2)c2c(O)nc3n(c2=O)CCS3)c(O)nc2n1CCS2 ?
CHO-K1 Ca antag: 24; CHO parental Ca: inactive; M1 ag parental: inactive; M1 PAM parental: inactive; OX1R antag-1: inactive; OX1R antag-2: inactive

How did CC1(C)NC(=O)N(CC(=O)N2CCN(c3cccc(Cl)c3)CC2)C1=O do in these assays?
CHO-K1 Ca antag: inactive; CHO parental Ca: inactive; M1 ag parental: inactive; M1 PAM parental: inactive; OX1R antag-1: inactive; OX1R antag-2: inactive

Results for CC(=O)OCCn1c2nc(=O)[nH]c(=O)c-2nc2cc(C)c(C)cc21 ?
CHO-K1 Ca antag: 38; M1 ag parental: 186; M1 PAM parental: inactive

How did Nc1nn(-c2ccccc2)c(N)c1N=Nc1cccc(F)c1 do in these assays?
CHO-K1 Ca antag: inactive; CHO parental Ca: inactive; M1 ag parental: inactive; M1 PAM parental: inactive; OX1R antag-1: inactive; OX1R antag-2: inactive

What do the screens show for `CN1C(=S)N(c2cccnc2)C(=O)/C1=C\c1ccc(N(C)C)cc1`?
CHO-K1 Ca antag: inactive; M1 ag parental: 21; M1 PAM parental: inactive

How did O=C(COC(=O)C12CC3CC(CC(Br)(C3)C1)C2)N1CCOCC1 do in these assays?
CHO-K1 Ca antag: inactive; CHO parental Ca: inactive; M1 ag parental: 17; M1 PAM parental: inactive; OX1R antag-1: inactive; OX1R antag-2: inactive

Results for O=C(CCNC(=O)c1ccc([N+](=O)[O-])cc1)NC1CCCCCC1 ?
CHO-K1 Ca antag: inactive; CHO parental Ca: inactive; M1 ag parental: inactive; M1 PAM parental: inactive; OX1R antag-1: inactive; OX1R antag-2: inactive

Results for CCCCCCCCc1nc(=S)[nH][nH]1 ?
CHO-K1 Ca antag: 25.5; CHO parental Ca: inactive; M1 ag parental: inactive; M1 PAM parental: inactive; OX1R antag-1: inactive; OX1R antag-2: inactive

Results for CC(=O)Nc1ccc(Sc2ncccc2C(=O)Nc2ccc(OC(F)(F)F)cc2)cn1 ?
CHO-K1 Ca antag: 58.7; CHO parental Ca: 77.3; M1 ag parental: 52.9; M1 PAM parental: inactive; OX1R antag-1: inactive; OX1R antag-2: 87.7

What do the screens show for `CC(C)C(NCC(=O)Nc1ccccc1C(=O)NC1CC1)c1ccccc1` (centres undefined)?
CHO-K1 Ca antag: inactive; CHO parental Ca: inactive; M1 ag parental: inactive; M1 PAM parental: inactive; OX1R antag-1: 42.9; OX1R antag-2: inactive

How did Cc1cc(C)c(NC(=O)CS(=O)CC(=O)Nc2ccc(F)cc2F)c(C)c1 (centres undefined) do in these assays?
CHO-K1 Ca antag: inactive; CHO parental Ca: inactive; M1 ag parental: inactive; M1 PAM parental: inactive; OX1R antag-1: inactive; OX1R antag-2: inactive

Results for Cc1nn(-c2ccccc2)c2sc(C(=O)NNC(=O)COc3cccc4ccccc34)cc12 ?
CHO-K1 Ca antag: inactive; CHO parental Ca: inactive; M1 ag parental: inactive; M1 PAM parental: inactive; OX1R antag-1: inactive; OX1R antag-2: inactive

How did CNC(=O)OCc1nc(SC2CCCCO2)n(C)c1COC(=O)NC (centres undefined) do in these assays?
CHO-K1 Ca antag: inactive; M1 ag parental: inactive; M1 PAM parental: inactive

What do the screens show for `O=C(NCCCO)C(=O)Nc1cc2c3c(c1)CCN3C(=O)CC2`?
CHO-K1 Ca antag: inactive; CHO parental Ca: inactive; M1 ag parental: inactive; M1 PAM parental: inactive; OX1R antag-1: inactive; OX1R antag-2: inactive

What do the screens show for `COc1ccc(C2(C)NC(=O)N(CC(=O)Nc3cccnc3Cl)C2=O)cc1` (centres undefined)?
CHO-K1 Ca antag: inactive; CHO parental Ca: inactive; M1 ag parental: inactive; M1 PAM parental: inactive; OX1R antag-1: inactive; OX1R antag-2: inactive

Results for Nc1nonc1-n1nnc(C(=O)N/N=C/c2ccccn2)c1CNc1ccccc1 ?
CHO-K1 Ca antag: inactive; CHO parental Ca: inactive; M1 ag parental: inactive; M1 PAM parental: inactive; OX1R antag-1: 50; OX1R antag-2: inactive

What do the screens show for `CCOC(=O)N1CCN(c2nc3ccc(C)cc3n3cnnc23)CC1`?
CHO-K1 Ca antag: inactive; M1 ag parental: inactive; M1 PAM parental: inactive

Results for Cc1cccn2c(=O)c3cc(C(N)=S)c(=N)n(CCCOC(C)C)c3nc12 ?
CHO-K1 Ca antag: inactive; CHO parental Ca: inactive; M1 ag parental: inactive; M1 PAM parental: inactive; OX1R antag-1: inactive; OX1R antag-2: inactive

What do the screens show for `CSc1nnc(-c2cc(Br)ccc2N=Cc2c(C)[nH]n(-c3ccccc3)c2=O)c(=O)[nH]1`?
CHO-K1 Ca antag: inactive; CHO parental Ca: inactive; M1 ag parental: inactive; M1 PAM parental: inactive; OX1R antag-1: 48.2; OX1R antag-2: inactive

Source: PubChem BioAssay
